Test results taken from ChEMBL document CHEMBL1125824, “New pepstatin analogues: synthesis and pepsin inhibition” (J Med Chem, 1991).

Tests used:
Pepsin A [1] = target: T1, Pepsin A (Sus scrofa, UniProt P00791); test: Compound was measured for the inhibition of pepsin hydrolysis of hemoglobin.
In short: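 Porcine pepsin acting on hemoglobin substrate (0.5% solution) with inhibitor in 0.02 M KCl–HCl, pH 2.0. Substrate and inhibitor were preincubated 3 min at 37 °C, then enzyme was added for 27 min at 37 °C. The reaction was quenched with 1.5 M perchloric acid, protein was spun out, and A280 was read minus a no-enzyme blank. Four replicates at ≥5 concentrations; IC50 from % inhibition vs log concentration.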

Pepsin A [2] = target: T1, Pepsin A; test: Compound was measured for the apparent inhibition constant at pepsin
In short: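 Apparent Ki from the pepsin–hemoglobin assay: pH 2.0 KCl–HCl buffer, 30 min total at 37 °C, perchloric acid quench, A280 of supernatant minus blank. IC50 came from % inhibition vs log [inhibitor], four replicates at ≥5 concentrations. Ki(app) was calculated as IC50 − 0.5[E]0, where [E]0 is the enzyme concentration.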

T1 sequence (P00791 whole entry): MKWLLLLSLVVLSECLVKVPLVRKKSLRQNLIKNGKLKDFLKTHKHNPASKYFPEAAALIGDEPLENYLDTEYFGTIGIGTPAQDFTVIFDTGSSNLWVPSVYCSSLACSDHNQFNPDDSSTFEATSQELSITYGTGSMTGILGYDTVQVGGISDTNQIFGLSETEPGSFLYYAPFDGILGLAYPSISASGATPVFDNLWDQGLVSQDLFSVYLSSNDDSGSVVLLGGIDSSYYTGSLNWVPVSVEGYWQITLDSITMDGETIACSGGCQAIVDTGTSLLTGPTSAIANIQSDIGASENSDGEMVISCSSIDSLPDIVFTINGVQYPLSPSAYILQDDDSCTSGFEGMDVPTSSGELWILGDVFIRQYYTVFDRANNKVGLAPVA

Row | SMILES | IC50 (Pepsin A [1]) | Ki (Pepsin A [2])
1 | CC(C)[C@H](NC(=O)OCc1ccccc1)C(=O)N[C@H](C(=O)NC(c1ccccc1)C(O)CC(=O)O)C(C)C (stereo partly specified) | 0.42 µM | 0.41 µM
2 | CCCCC(NC(=O)[C@@H](NC(=O)[C@H](NC(=O)OCc1ccccc1)C(C)C)C(C)C)C(O)CC(=O)O (stereo partly specified) | 17.7 µM | 17.7 µM
3 | CC(C)[C@H](NC(=O)[C@H](NC(=O)OCc1ccccc1)C(C)C)C(=O)NC(c1ccc(O)cc1)C(O)CC(=O)O (stereo partly specified) | 1540 µM | 1540 µM
4 | CC(C)[C@H](NC(=O)[C@H](NC(=O)OCc1ccccc1)C(C)C)C(=O)NC(c1ccccc1)C(O)CC(=O)O (stereo partly specified) | 346 µM | 346 µM
5 | CCCCC(NC(=O)[C@@H](NC(=O)[C@@H](NC(=O)OCc1ccccc1)C(C)C)C(C)C)C(O)CC(=O)O (stereo partly specified) | 0.01 µM | 
6 | CC(C)CC(NC(=O)[C@@H](NC(=O)[C@H](NC(=O)OCc1ccccc1)C(C)C)C(C)C)C(O)CC(=O)O (stereo partly specified) | 39.4 µM | 39.4 µM

Further compounds by falling IC50 (Pepsin A [1]), results first:

Row | IC50 (Pepsin A [1]) | Ki (Pepsin A [2]) | SMILES
7 | 1130 µM | 1130 µM | CC(C)[C@H](NC(=O)OCc1ccccc1)C(=O)N[C@H](C(=O)NC(c1ccc(O)cc1)C(O)CC(=O)O)C(C)C (stereo partly specified)
8 | 0.2 µM | 0.19 µM | CC(C)CC(NC(=O)[C@@H](NC(=O)[C@@H](NC(=O)OCc1ccccc1)C(C)C)C(C)C)C(O)CC(=O)O (stereo partly specified)
9 | 0.007 µM |  | CC(C)CC(=O)N[C@H](C(=O)N[C@H](C(=O)N[C@@H](CC(C)C)[C@@H](O)CC(=O)N[C@@H](C)C(=O)N[C@@H](CC(C)C)[C@@H](O)CC(=O)O)C(C)C)C(C)C [PEPSTATIN]
